Assay results reported in ChEMBL document CHEMBL1212777, “Novel VIM metallo-beta-lactamase variant from clinical isolates of Enterobacteriaceae from Algeria” (2010).
Converted amounts (≈) assume the structure as drawn.

Columns and labels:
Assay type in all cases: functional
Escherichia coli [1] = assay: Antimicrobial activity against Escherichia coli harbouring plasmidBK-CMV expressing beta-lactamase VIM-19 […] in presence of 4 ug/ml Tazobactam
Escherichia coli [2] = assay: Antimicrobial activity against Escherichia coli 2603 strain expressing beta-lactamase VIM-19 […] in presence of 4 ug/ml Tazobactam
Escherichia coli [3] = assay: Antimicrobial activity against Escherichia coli harbouring plasmid BK-CMV expressing beta-lactamase VIM-19 by microdilution method
Method in brief: (§1)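 MIC by dilution on Mueller-Hinton agar, inoculum 10^4 CFU per spot, interpreted by CA-SFM guidelines. Inhibitor combinations where tested: clavulanic acid 2 μg/ml, tazobactam 4 μg/ml, EDTA 0.4 mM. Transconjugants came from rifampin-resistant E. coli C600 selected on rifampin 300 μg/ml plus cefotaxime 0.5 μg/ml. Transformants came from electroporation into E. coli DH5α selected on cefotaxime 0.5 μg/ml.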

Providencia stuartii [4] = assay: Antimicrobial activity against Providencia stuartii 6858 strain expressing beta-lactamase VIM-19 by microdilution method
Method in brief: (§2)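 Clinical isolates from intensive care patients. MICs by dilution on Mueller-Hinton agar, inoculum 10^4 CFU per spot, read after growth and interpreted by CA-SFM guidelines. Where the line names an inhibitor, it was held at a fixed level: clavulanic acid 2 μg/ml, tazobactam 4 μg/ml, or EDTA 0.4 mM.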

Klebsiella pneumoniae [5] = assay: Antimicrobial activity against Klebsiella pneumoniae 2878 strain expressing beta-lactamase VIM-19 by microdilution method; method in brief: as §2
Klebsiella pneumoniae [6] = assay: Antimicrobial activity against Klebsiella pneumoniae 6828 strain expressing beta-lactamase VIM-19 by microdilution method; method in brief: as §2
Escherichia coli [7] = assay: Antimicrobial activity against Escherichia coli DH5alpha 2878 transformant expressing beta-lactamase VIM-19 by microdilution method; method in brief: as §1
Escherichia coli [8] = assay: Antimicrobial activity against Escherichia coli C600 2878 transconjugate expressing beta-lactamase VIM-19 by microdilution method; method in brief: as §1
Escherichia coli [9] = assay: Antimicrobial activity against Escherichia coli DH5alpha harbouring plasmid BK-VIM-19 expressing beta-lactamase VIM-19 by microdilution method; method in brief: as §1
Escherichia coli [10] = assay: Antimicrobial activity against Escherichia coli 138 expressing beta-lactamase VIM-19 by microdilution method; method in brief: as §2
Escherichia coli [11] = assay: Antimicrobial activity against Escherichia coli 138 expressing beta-lactamase VIM-19 by microdilution method in presence of 4 ug/ml Tazobactam; method in brief: as §1
Providencia stuartii [12] = assay: Antimicrobial activity against Providencia stuartii 6858 strain expressing beta-lactamase VIM-19 by microdilution method in presence of 4 ug/ml Tazobactam; method in brief: as §2
Escherichia coli [13] = assay: Antimicrobial activity against Escherichia coli DH5alpha harbouring plasmid BK-VIM-19 expressing beta-lactamase VIM-19 by microdilution method in presence of 4 ug/ml Tazobactam; method in brief: as §1
Klebsiella pneumoniae [14] = assay: Antimicrobial activity against Klebsiella pneumoniae 6828 strain expressing beta-lactamase VIM-19 […] in presence of 4 ug/ml Tazobactam
Escherichia coli [15] = assay: Antimicrobial activity against Escherichia coli DH5alpha 2878 transformant expressing beta-lactamase VIM-19 […] in presence of 4 ug/ml Tazobactam
Klebsiella pneumoniae [16] = assay: Antimicrobial activity against Klebsiella pneumoniae 2878 strain expressing beta-lactamase VIM-19 by microdilution method in presence of 4 ug/ml Tazobactam; method in brief: as §2
Escherichia coli [17] = assay: Antimicrobial activity against Escherichia coli C600 2878 transconjugate expressing beta-lactamase VIM-19 by microdilution method in presence of 4 ug/ml Tazobactam; method in brief: as §1
Escherichia coli [18] = assay: Antimicrobial activity against Escherichia coli 2603 strain expressing beta-lactamase VIM-19 by microdilution method; method in brief: as §2
Escherichia coli [19] = assay: Antimicrobial activity against Escherichia coli DH5alpha harbouring plasmid BK-VIM-19 expressing beta-lactamase VIM-19 by microdilution method in presence of 2 ug/ml clavulanic acid; method in brief: as §1
Providencia stuartii [20] = assay: Antimicrobial activity against Providencia stuartii 6858 strain expressing beta-lactamase VIM-19 by microdilution method in presence of 2 ug/ml clavulanic acid; method in brief: as §2
Klebsiella pneumoniae [21] = assay: Antimicrobial activity against Klebsiella pneumoniae 6828 strain expressing beta-lactamase VIM-19 by microdilution method in presence of 2 ug/ml clavulanic acid; method in brief: as §2
Escherichia coli [22] = assay: Antimicrobial activity against Escherichia coli harbouring plasmidBK-CMV expressing beta-lactamase VIM-19 […] in presence of 2 ug/ml clavulanic acid
Klebsiella pneumoniae [23] = assay: Antimicrobial activity against Klebsiella pneumoniae 2878 strain expressing beta-lactamase VIM-19 by microdilution method in presence of 2 ug/ml clavulanic acid; method in brief: as §2
Escherichia coli [24] = assay: Antimicrobial activity against Escherichia coli 2603 strain expressing beta-lactamase VIM-19 by microdilution method in presence of 2 ug/ml clavulanic acid; method in brief: as §2
Escherichia coli [25] = assay: Antimicrobial activity against Escherichia coli C600 2878 transconjugate expressing beta-lactamase VIM-19 by microdilution method in presence of 2 ug/ml clavulanic acid
Method in brief: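 Rifampin-resistant E. coli C600 recipient mated with the clinical strain. Transconjugants were selected on agar with rifampin 300 μg/ml plus cefotaxime 0.5 μg/ml. MICs by dilution on Mueller-Hinton agar, inoculum 10^4 CFU per spot, CA-SFM interpretation. Inhibitor at a fixed level: clavulanic acid 2 μg/ml or EDTA 0.4 mM.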

Escherichia coli [26] = assay: Antimicrobial activity against Escherichia coli DH5alpha 2878 transformant expressing beta-lactamase VIM-19 by microdilution method in presence of 2 ug/ml clavulanic acid; method in brief: as §1
Escherichia coli [27] = assay: Antimicrobial activity against Escherichia coli 138 expressing beta-lactamase VIM-19 by microdilution method in presence of 2 ug/ml clavulanic acid; method in brief: as §2

| SMILES | MIC (Escherichia coli [3]) [µg/mL] | MIC (Providencia stuartii [4]) [µg/mL] | MIC (Klebsiella pneumoniae [5]) [µg/mL] | MIC (Klebsiella pneumoniae [6]) [µg/mL] | MIC (Escherichia coli [7]) [µg/mL] | MIC (Escherichia coli [8]) [µg/mL] | MIC (Escherichia coli [9]) [µg/mL] | MIC (Escherichia coli [10]) [µg/mL] | MIC (Escherichia coli [18]) [µg/mL] | also measured |
| --- | --- | --- | --- | --- | --- | --- | --- | --- | --- | --- |
| CCN1CCN(C(=O)N[C@@H](C(=O)N[C@@H]2C(=O)N3[C@@H]2SC(C)(C)[C@@H]3C(=O)O)c2ccccc2)C(=O)C1=O [PIPERACILLIN] | 2 (≈ 3.86 µM) | 256 (≈ 495 µM) | 2050 (≈ 3960 µM) | 1020 (≈ 1980 µM) | 1020 (≈ 1980 µM) | 512 (≈ 989 µM) | 512 (≈ 989 µM) | > 2050 | > 2050 | MIC (Escherichia coli [1]): 2 µg/mL; MIC (Escherichia coli [2]): 1020 µg/mL; MIC (Escherichia coli [11]): 2050 µg/mL; MIC (Providencia stuartii [12]): 256 µg/mL; MIC (Escherichia coli [13]): 512 µg/mL; MIC (Klebsiella pneumoniae [14]): 1020 µg/mL; MIC (Escherichia coli [15]): 1020 µg/mL; MIC (Klebsiella pneumoniae [16]): 2050 µg/mL; MIC (Escherichia coli [17]): 512 µg/mL |
| CO/N=C(\C(=O)N[C@@H]1C(=O)N2C(C(=O)O)=C(COC(N)=O)CS[C@H]12)c1ccco1 [CEFUROXIME] | 4 (≈ 9.43 µM) | 1020 (≈ 2410 µM) | 1020 (≈ 2410 µM) | 1020 (≈ 2410 µM) | 1020 (≈ 2410 µM) | 512 (≈ 1210 µM) | 1020 (≈ 2410 µM) | > 1020 | > 1020 | – |
| CC1(C)S[C@@H]2[C@H](NC(=O)[C@H](N)c3ccc(O)cc3)C(=O)N2[C@H]1C(=O)O [AMOXICILLIN] | 4 (≈ 10.9 µM) | > 2050 | > 2050 | > 2050 | > 2050 | > 2050 | > 2050 | > 2050 | > 2050 | MIC (Escherichia coli [19]): > 2050 µg/mL; MIC (Providencia stuartii [20]): > 2050 µg/mL; MIC (Klebsiella pneumoniae [21]): > 2050 µg/mL; MIC (Escherichia coli [22]): 4 µg/mL; MIC (Klebsiella pneumoniae [23]): > 2050 µg/mL; MIC (Escherichia coli [24]): > 2050 µg/mL; MIC (Escherichia coli [25]): > 2050 µg/mL; MIC (Escherichia coli [26]): > 2050 µg/mL; MIC (Escherichia coli [27]): > 2050 µg/mL |
